Activity calls are given as the source filed them. The rule behind the calls is not given here.
How the values were obtained:
[1] = (§1) Displacement of [3H]-3-hydroxycyclopent-1-enecarboxylic acid from GHB binding site in Sprague-Dawley rat cerebral cortex after 1 hr by scintillation counting analysis; format: tissue-based
Procedure, shortened: (§2)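 Rat cerebrocortical membranes incubated with 10 nM [3H]-ligand and competitor over a concentration range. Conditions follow the earlier [3H]NCS-382 protocol. Non-specific binding defined with 1 mM GHB. IC50 taken from inhibition curves. Each experiment run in triplicate, with three additional repeats.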

[2] = Radiochemical stability of the compound in aqueous solution of gentisic acid by HPLC analysis; format: physicochemical; conditions: buffer
Procedure, shortened: (§3)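 [3H]-labelled compound tested for protection against radiolysis in four formulations, including ethanol and aqueous gentisic acid (50 mM), at 1 mCi/mL. Stability followed by HPLC (area%, 245 nm).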

[3] = Radiochemical stability of the compound in ethanol at 1 mCi/mL by HPLC analysis; format: physicochemical; procedure, shortened: as §3
MDCK [4] = assay: Apparent permeability from basolateral to apical side in MDCK cells expressing MDR1; format: ADME, cell-based, Canis lupus familiaris; conditions: dog
MDCK [5] = assay: Apparent permeability from apical to basolateral side in MDCK cells expressing MDR1; format: ADME, cell-based, Canis lupus familiaris; conditions: dog
[6] = Ratio of drug level in brain to plasma in C57 mouse at 10 mg/kg, po after 30 mins by LC-MS/MS analysis; format: ADME, organism-based; parameters: dose 10 mg/kg, route oral; conditions: read-out: BPR
Procedure, shortened: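 Mice dosed orally at 10 mg/kg, a single acute dose. Brain and plasma sampled 30 minutes after dosing, and the brain-to-plasma concentration ratio calculated.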

Rattus norvegicus [7] = species: Rattus norvegicus; conditions: Sprague-Dawley, Cerebral cortex, at 100 µM
Rattus norvegicus [8] = species: Rattus norvegicus; conditions: Sprague-Dawley, Cerebral cortex, at 1 mM
Rattus norvegicus [9] = species: Rattus norvegicus; assay: as §1; format: tissue-based; procedure, shortened: as §2
[10] = Chemical stability of the compound in Milli-Q water at -30 degC by HPLC analysis; format: physicochemical; conditions: buffer
Procedure, shortened: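 HPLC purity tracking (area%, 245 nm) of the compound dissolved at 2 mg/mL in MilliQ water (pH 3.5). Stored at −30±2°C and also at room temperature, sampled over time (days to over a year).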

[11] = Displacement of [3H]NCS-382 from GHB binding site in Sprague-Dawley rat brain synaptic membranes after 1 hr by scintillation counting analysis; format: cell membranes, Membrane

## O=C([O-])C1=CC(O)CC1.[Na+] (stereo not given)
[1]
  IC50: 0.116 µM
  pIC50: 6.93

## [3H]C1(O)C=C(C(=O)O)CC1 (stereo not given)
[2]
  Stability: Stable
[3]
  Stability: Stable

## O=C(O)/C=C1\CCCc2ccccc2C1O (stereo not given)
MDCK [4]
  permeability: impermeable
MDCK [5]
  permeability: impermeable
[6]
  Kp at 0.5 h: 0.38
Rattus norvegicus [7]
  inhibition: Active

## COc1ccc(-c2ccc(=N)n(CCCC(=O)O)n2)cc1
Rattus norvegicus [7]
  inhibition: Active

## NCC(CC(=O)O)c1ccc(Cl)cc1 (stereo not given)
Rattus norvegicus [8]
  inhibition: inactive

## O=C(O)C1=CC(O)CC1 (stereo not given)
Rattus norvegicus [9]
  inhibition: Dose-dependent effect

## O=C(O)C1=CC(O)CC1 (racemic) [listing 1 of 2 here]
MDCK [4]
  permeability: impermeable
MDCK [5]
  permeability: impermeable
[6]
  Kp at 0.5 h: 0.37
[1]
  IC50: 0.073 µM
  pIC50: 7.14
[10]
  Stability: 16 months
[11]
  Ki: 0.16 µM

## O=C(O)C1=CC(O)CC1 (racemic) [listing 2 of 2 here]
Rattus norvegicus [9]
  inhibition: Dose-dependent effect

## O=C(O)CCCO [OXYBATE]
MDCK [4]
  permeability: impermeable
MDCK [5]
  permeability: impermeable
[6]
  Kp at 0.5 h: 0.2
[1]
  IC50: 1.14 µM
  pIC50: 5.94
Rattus norvegicus [9]
  inhibition: Dose-dependent effect
